Test results reported in ChEMBL document CHEMBL4043208, “Small molecule inhibitors of bacterial transcription complex formation” (2017).

What was measured:
[1] = test system: Bacillus subtilis subsp. subtilis str. 168; assay: Inhibition of Bacillus subtilis 168 RNA polymerase subunit beta' CH region interaction with full length sigmaA at 15 uM by ELISA relative to control
Summary of the method: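 ELISA measuring binding of B. subtilis σA to the β'-CH region of core RNAP with compound at 15 μM. Signal expressed as a percentage of the positive control (σA–β'-CH interaction without inhibitor, set at 100%).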

Bacillus subtilis = assay: Growth inhibition of Bacillus subtilis 168 at 0.2 mM measured every 10 mins over 16 hrs relative to control; format: functional; details: subsp. subtilis str. 168, read-out: GI
Summary of the method: (§1)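 Cultures grown with compound at 0.2 mM; growth expressed as a percentage of the untreated positive control (growth without inhibitor, taken as 100%). B. subtilis (Gram-positive) and E. coli (Gram-negative) assayed in parallel.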

Escherichia coli = assay: Growth inhibition of Escherichia coli DH5[alpha] at 0.2 mM measured every 10 mins over 16 hrs relative to control; format: functional; details: read-out: GI; summary of the method: as §1

SMILES | inhibition [1] | inhibition of growth at 200 µM (Bacillus subtilis) | inhibition of growth at 200 µM (Escherichia coli)
C=CCN1C(=O)/C(=C/c2c(OC)cc(OC)c3c(-c4ccccc4)c[nH]c23)SC1=S | 0% | 44% | 66%
COc1cc(OC)c2c(-c3ccccc3)c[nH]c2c1C=C1C(=O)NC(=O)NC1=O | 45% | 83% | 0%
COc1cc(OC)c2c(-c3ccccc3)c[nH]c2c1/C=C1\SC(=S)NC1=O | 17% | 44% | 45%
COC(=O)c1cc2c(OC)cc(OC)c(C=C3C(=O)NC(=O)NC3=O)c2[nH]1 | 28% | 89% | 20%
C=CCN1C(=O)/C(=C/c2c(OC)cc(OC)c3cc(C(=O)OCc4ccccc4)[nH]c23)SC1=S | 63% | 6% | 28%
COc1cc(OC)c2c(-c3ccc(Cl)cc3)c[nH]c2c1C=C1C(=O)NC(=S)NC1=O | 14% | 0% | 24%
COc1cc(OC)c2cc(C(=O)O)[nH]c2c1/C=C1\SC(=S)NC1=O | 36% | 0% | 26%
COc1cc(OC)c2cc(C(=O)O)[nH]c2c1C=C1C(=O)NC(=S)NC1=O | 71% | 0% | 0%
COc1cc(OC)c2c(-c3ccccc3)c[nH]c2c1C=C1C(=O)NC(=S)NC1=O | 14% | 0% | 0%
COc1cc(OC)c2c(-c3ccc(Cl)cc3)c[nH]c2c1C=C1C(=O)NC(=O)NC1=O | 15% | 41% | 30%
COC(=O)c1cc2c(OC)cc(OC)c(C=C3C(=O)NC(=S)NC3=O)c2[nH]1 | 17% | 91% | 57%
C=CCN1C(=O)/C(=C/c2c(OC)cc(OC)c3c(-c4ccc(Cl)cc4)c[nH]c23)SC1=S | 34% | 8% | 14%
COc1cc(OC)c2c(-c3ccc(Cl)cc3)c[nH]c2c1/C=C1\SC(=S)NC1=O | 21% | 0% | 15%
COC(=O)c1cc2c(OC)cc(OC)c(/C=C3\SC(=S)NC3=O)c2[nH]1 | 3% | 45% | 28%
C=CCN1C(=O)/C(=C/c2c(OC)cc(OC)c3cc(C(=O)O)[nH]c23)SC1=S | 74% | 21% | 30%
C=CCN1C(=O)/C(=C/c2c(OC)cc(OC)c3cc(C(=O)OC)[nH]c23)SC1=S | 46% | 22% | 79%
COc1cc(OC)c2cc(C(=O)O)[nH]c2c1C=C1C(=O)NC(=O)NC1=O | 28% | 0% | 0%
